# Measurements: ChEMBL document CHEMBL1143208, “Structure and property based design of factor Xa inhibitors: biaryl pyrrolidin-2-ones incorporating basic heterocyclic motifs” (Bioorg Med Chem Lett, 2008)
# What was measured:
# [1] = Distribution coefficient, log D of the compound; type: physicochemical; settings: chromatographic hydrophobicity index (CHI) at pH 7.4
# Outline: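 Measured hydrophobicity expressed as a chromatographic hydrophobicity index (CHI) logD at pH 7.4.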
# [2] = Dissociation constant, pKa of the compound; type: physicochemical
# [3] = Volume of distribution at steady state in Sprague-Dawley rat; type: ADME, organism-based; settings: in vivo, read-out: Vdss
# Outline: (§1)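 Male Sprague–Dawley rats dosed intravenously and orally, with pharmacokinetic parameters derived from both routes.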
# [4] = Half life in Sprague-Dawley rat; type: ADME, organism-based; settings: in vivo; outline: as §1
# [5] = Plasma clearance in Sprague-Dawley rat; type: ADME, organism-based; outline: as §1
# [6] = Oral bioavailability in Sprague-Dawley rat; type: ADME, organism-based; settings: in vivo; outline: as §1
logD [1],Compound,also measured
2.21,O=C1C(NS(=O)(=O)/C=C/c2ccc(Cl)s2)CCN1c1ccc(-n2ccnc2CN2CCCC2)cc1F (configuration not stated),pKa [2]: 7.95
2.32,CN(C)Cc1nccn1-c1ccc(N2CCC(NS(=O)(=O)CCc3ccc(Cl)s3)C2=O)c(F)c1 (configuration not stated),Vd [3]: 1.1 L/kg; half-life [4]: 48 min; clearance [5]: 39 mL/min/kg; bioavailability [6]: 10%
2.7,CC(C)N(C)Cc1nccn1-c1ccc(N2CCC(NS(=O)(=O)/C=C/c3ccc(Cl)s3)C2=O)c(F)c1 (configuration not stated),–
3.35,CN(C)Cc1ccnn1-c1ccc(N2CCC(NS(=O)(=O)c3cc4ccc(Cl)cc4s3)C2=O)c(F)c1 (configuration not stated),–
2.28,O=C1C(NS(=O)(=O)/C=C/c2ccc(Cl)s2)CCN1c1ccc(-n2ccnc2CN2CCOCC2)cc1F (configuration not stated),pKa [2]: 5.75
2.75,CN(C)Cc1nccn1-c1ccc(N2CCC(NS(=O)(=O)c3ncc(-c4ccc(Cl)s4)s3)C2=O)c(F)c1 (configuration not stated),–
3.29,CN(C)Cc1nocc1-c1ccc(N2CCC(NS(=O)(=O)/C=C/c3ccc(Cl)s3)C2=O)c(F)c1 (configuration not stated),–
2.54,CN(C)Cc1nccn1-c1ccc(N2CCC(NS(=O)(=O)/C=C/c3ccc(Cl)s3)C2=O)c(F)c1 (configuration not stated),Vd [3]: 0.6 L/kg; half-life [4]: 60 min; clearance [5]: 13 mL/min/kg; pKa [2]: 7.26; bioavailability [6]: 52%
2.2,C/C(=C\S(=O)(=O)NC1CCN(c2ccc(-n3ccc(CN(C)C)n3)cc2F)C1=O)c1ccc(Cl)s1 (configuration not stated),–
2.58,CN(C)Cc1nccn1-c1ccc(N2CCC(NS(=O)(=O)c3cc4ccc(Cl)cc4s3)C2=O)c(F)c1 (configuration not stated),–
1.98,CN(C)Cc1nccn1-c1ccc(N2CCC(NS(=O)(=O)c3ccc4c(Cl)c[nH]c4c3)C2=O)c(F)c1 (configuration not stated),–
2.31,C/C(=C\S(=O)(=O)NC1CCN(c2ccc(-n3cncc3CN(C)C)cc2F)C1=O)c1ccc(Cl)s1 (configuration not stated),–
2.44,C/C(=C\S(=O)(=O)NC1CCN(c2ccc(-n3ccnc3CN(C)C)cc2F)C1=O)c1ccc(Cl)s1 (configuration not stated),Vd [3]: 0.7 L/kg; half-life [4]: 48 min; clearance [5]: 18 mL/min/kg; bioavailability [6]: 16%
2.59,CN(C)Cc1nccn1-c1ccc(N2CCC(NS(=O)(=O)c3cc4cc(Cl)ccc4s3)C2=O)c(F)c1 (configuration not stated),–
1.82,CN(C)Cc1cn(-c2ccc(N3CCC(NS(=O)(=O)c4cc5ccc(Cl)cc5s4)C3=O)c(F)c2)cn1 (configuration not stated),–
2.55,CN(C)Cc1nccn1-c1ccc(N2CCC(NS(=O)(=O)c3ccc4cc(Cl)ccc4c3)C2=O)c(F)c1 (configuration not stated),–
2.4,CN(C)Cc1ccn(-c2ccc(N3CCC(NS(=O)(=O)c4cc5ccc(Cl)cc5s4)C3=O)c(F)c2)n1 (configuration not stated),–
1.7,CNCc1nccn1-c1ccc(N2CCC(NS(=O)(=O)/C=C/c3ccc(Cl)s3)C2=O)c(F)c1 (configuration not stated),–
1.76,CN(C)Cc1nccn1-c1ccc(N2CCC(NS(=O)(=O)c3ccc4[nH]cc(Cl)c4c3)C2=O)c(F)c1 (configuration not stated),–
1.64,C/C(=C\S(=O)(=O)NC1CCN(c2ccc(-n3cnc(CN(C)C)c3)cc2F)C1=O)c1ccc(Cl)s1 (configuration not stated),–
2.48,CCN(C)Cc1nccn1-c1ccc(N2CCC(NS(=O)(=O)/C=C/c3ccc(Cl)s3)C2=O)c(F)c1 (configuration not stated),–
2.58,O=C1C(NS(=O)(=O)/C=C/c2ccc(Cl)s2)CCN1c1ccc(-n2ccnc2CN2CCC(F)C2)cc1F (configuration not stated),–
